# Shown are actives, neighbours in structure and some others; about 3.7% of the full set was active somewhere.
# E-sel inducer = induces E-selectin expression in human endothelial cells. P16581. HUVEC E-selectin immunofluorescence imaging; normalized: neutral wells 0, TNF-alpha wells 100. 0.37% of 260,000 active. activation, % at 7.58 µM;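 active = mean E-selectin-positive cell signal at least 10% of the positive control, reached in at least 60% of replicates, without over 20% cell loss; inconclusive = no rule given, readout overlaps actives, possibly toxicity-flagged; inactive = the rest, including those meeting only one limit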
#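 material = human umbilical vein endothelial cells (HUVEC), E-selectin induction | quantity = 3,000 cells/well | medium = EGM-2 growth medium on 0.1% gelatin-coated wells | technique = immunofluorescence imaging | read-out basis = % PE-positive cells | control set = TNF-alpha positive control, DMSO neutral control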
# ERAP1 HTS inh = blocks human ERAP1 aminopeptidase activity; Q9NZ08; recombinant ERAP1, Leu-AMC fluorescence, 60 min; inhibition, % at 10.7 µM; 0.15% of 340,000 active;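 active = mean replicate inhibition of at least 30%, or all replicates individually reaching that 30% level; inactive = mean below 30% and not every replicate reaching it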;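 note: 0% = neutral control wells and 100% = L-leucinethiol positive control wells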
# CFTR F508del cor = CFTR F508del correction in bronchial cells; activity (quench increase), % at 7.58 µM; 0.36% of 350,000 active; CFBE cells, YFP halide quenching; stimulated with forskolin plus potentiator P3; % fluorescence drop versus neutral controls; AID 720511;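 active = mean added fluorescence quench of at least 8% versus neutral control, with both replicates also reaching 8%; inconclusive = only one of the mean or replicate conditions met; inactive = mean below 8% and not both replicates reaching 8%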;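 note: cells transiently co-express mutant CFTR-F508del with the halide-sensitive YFP; corrector assay measuring rescue of mutant channel to the surface after 24 h compound exposure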
# DENV2 CPE = inhibitors of DENV2 cytopathic effect; DENV2-infected cells, cytopathic effect rescue, plate reader; CPE inhibition, % at 9.99 µM; 1.7% of 350,000 active; AID 651640; in the data active = CPE inhibition above about 20%, passing the limit was not always enough; inconclusive = no clear call, values can overlap the other calls; tested in BHK-21 cells;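 note: 0% = median of neutral control wells and 100% = median of positive control wells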
# FGF22 binding = FGF22 (human) thermal shift binding; Q9HCT0; recombinant FGF22 thermal shift, SYPRO orange fluorescence; percent of sucrose octasulfate shift, DMSO zero; activity (Tm shift, normalised), % at 9.99 µM; 1.5% of 340,000 active; AID 651658;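 active = mean Tm shift, scaled 0 neutral to 100 positive control, at about 1.3% or above, every replicate too, limit read from the data; inconclusive = no clear call, values can overlap the other calls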
# An asterisk follows results filed as active; u = inconclusive; x = no result given.
SMILES,E-sel inducer,ERAP1 HTS inh,CFTR F508del cor,DENV2 CPE,FGF22 binding
C[C@@H]1CN([C@@H](C)CO)C(=O)c2cccc(NC(=O)c3cnccn3)c2O[C@@H]1CN(C)Cc1ccc(Oc2ccccc2)cc1,0,3,2,7,0
O=C(O)CCN(Cc1ccccc1)S(=O)(=O)c1ccc(Cl)cc1F,0,-1,-2,3,44*
CCCC(=O)Nc1ccc2c(c1)OC[C@@H](C)N(Cc1ccncc1)C[C@H](C)[C@@H](OC)CN(C)C2=O,0,5,3,25*,0
Cc1ccc(-c2csc(N(CCCN(C)C)C(=O)c3ccco3)n2)cc1,-3,1,0,x,0
COc1ccc(Nc2ccccc2N)cc1,37*,5,-2,-1,-1
Cc1cc(=O)oc2c(CN3CCCC3)c(O)c(Cl)cc12,0,115*,0,-5,0
CC(Oc1ccc2c(-c3ccccc3)cc(=O)oc2c1)C(=O)NCCN1CCOCC1 (stereo not drawn),1,2,0,-5,43*
C[C@H](CO)N1C[C@H](C)[C@@H](CN(C)S(C)(=O)=O)Oc2ccc(NC(=O)Cc3ccccc3)cc2C1=O,0,3,-1,3,0
CC(=O)N1[C@@H]2Cn3c(cccc3=O)[C@H]1[C@@H](C(=O)N[C@H](C)c1ccccc1)[C@@H]2CO,0,3,-1,3,x
COc1ccc(S(=O)(=O)Nc2cccc3c2O[C@H](CN(C)C)[C@H](C)CN([C@H](C)CO)C3=O)cc1,x,-3,0,13,0
COc1ccc(CN(C)C[C@@H]2Oc3ccc(NC(=O)Nc4ccc(F)cc4)cc3CC(=O)N([C@H](C)CO)C[C@@H]2C)cc1,76*,-2,-1,-2,0
CC1CCN(C(c2nnnn2CCc2ccccc2)C(C)C)CC1 (stereo not drawn),0,x,-1,-2,0
CCC(=O)Nc1ccc2c(c1)OC[C@@H](C)N(C(=O)c1ccccc1F)C[C@H](C)[C@@H](OC)CN(C)C2=O,0,-3,x,10,0
NC(=S)NCc1cccnc1,0,-2,0,-9,43*
COc1ccc(-c2csc(-c3cccs3)n2)c(OC)c1,0,2,-2,u,42
CC(C)=N/N=c1\scc(C)n1Cc1ccco1,2,1,2,-1,43*
CO[C@@H]1CN(C)C(=O)c2ccc(NC(=O)c3cccc(F)c3)cc2OC[C@H](C)N(C)C[C@H]1C,0,0,-2,37*,0
Cc1cccc(S(=O)(=O)N[C@@H]2CC[C@@H](CCNC(=O)c3cnccn3)O[C@@H]2CO)c1,0,-1,1,31*,0
C[C@@H]1CN([C@@H](C)CO)C(=O)c2cccc(NC(=O)C3CC3)c2O[C@@H]1CN(C)S(=O)(=O)c1cn(C)cn1,0,-1,-3,29*,0
Cc1cc(C)n(C(=O)CCCn2cc([N+](=O)[O-])cn2)n1,x,4,0,1,43*
COc1ccc2[nH]c3c(C)c4ccncc4c(C)c3c2c1,x,-1,16*,-2,0
CC(OC(=O)c1nsc(Cl)c1Cl)C(=O)NCCc1ccccc1 (stereo not drawn),29*,1,-4,0,0
COc1ccc2c3c([nH]c2c1)[C@@H](CO)N(C(=O)c1cccc(F)c1)CC31CCN(C(=O)c2cccc(F)c2)CC1,0,1,-10,22*,0
O=[N+]([O-])c1ccc(C(O)CC(O)CSc2nc(-c3ccccc3)c(-c3ccccc3)o2)cc1 (stereo not drawn),x,3,0,9,-1
CCCC#Cc1ccc2c(c1)O[C@H](CN(C)Cc1ccncc1)[C@H](C)CN([C@H](C)CO)S2(=O)=O,0,-5,5,6,0
SMILES,E-sel inducer,ERAP1 HTS inh,CFTR F508del cor,DENV2 CPE,FGF22 binding
COc1ccc(NC(=O)N[C@H]2CC[C@H](CC(=O)NC3CCCCC3)O[C@H]2CO)cc1,0,-5,-1,-6,0
CN1C(=O)c2cc(NC(=O)Nc3ccccc3F)ccc2OC[C@@H]2O[C@H](CC(=O)O)CC[C@H]21,0,x,1,-3,0
O=C1NC(=S)SC1=Cc1ccc(Cl)cc1,x,-1,x,22*,0
C[C@H](CO)N1C[C@H](C)[C@@H](CN(C)C(=O)Cc2ccccc2)OCCCC[C@H](C)Oc2ccc(N(C)C)cc2C1=O,0,-2,-2,-7,-1
CCN(C[C@@H]1N[C@@H](CO)[C@@H]1c1ccccc1)C(=O)c1ccncc1,0,1,-2,22*,-1
CO[C@H]1CN(C)C(=O)c2cc(NC(=O)C3CC3)ccc2OC[C@@H](C)N(C(C)=O)C[C@@H]1C,0,-1,-2,0,0
CCC(=O)Nc1c(C(=O)Nc2ccc3c(c2)OCCO3)oc2ccccc12,0,-2,-3,1,0
CCC(=O)NC[C@H]1[C@@H](c2ccc(C3=CCCC3)cc2)[C@@H](CO)N1C(=O)CC,0,-5,0,31*,x
O=C(OCc1cccc([N+](=O)[O-])c1)c1cccnc1,x,0,-1,-15,43*
COc1ccc(NC(=O)N(C)C[C@@H]2Oc3ccc(NS(=O)(=O)c4ccccc4)cc3CC(=O)N([C@H](C)CO)C[C@@H]2C)cc1,0,-1,-3,39*,0
C/C=C(/C)C(=O)O[C@@H]1c2c(ccc3ccc(=O)oc23)OC(C)(C)[C@@H]1OC(=O)/C(C)=C\C,0,-2,2,26*,0
Cc1ccc(C(=O)NCC(=O)NCC(c2cccs2)N2CCOCC2)cc1 (stereo not drawn),-1,2,-1,-4,0
CCCCNc1nc2sc3c(c2c(=O)n1-c1cccc(Cl)c1)CCN(C)C3,x,-3,-2,-3,0
CC(=O)N1[C@@H]2Cn3c(ccc(/C=C/c4ccccc4)c3=O)[C@H]1[C@@H](C(=O)N(C)C)[C@@H]2CO,0,8,x,2,0
O=C(N[C@@H]1CC[C@H](CCNC(=O)C2CCCCC2)O[C@H]1CO)c1ccncc1,0,0,3,-4,0
C/C=C/c1ccc2c(c1)O[C@H](CN(C)C(=O)COC)[C@@H](C)CN([C@@H](C)CO)S2(=O)=O,0,0,4,-4,0
CCOc1ccc(NC(=O)Nc2cnccn2)cc1,0,-3,-1,-7,43*
CC(C)C(NC(=O)c1ccco1)C(=O)OCC(=O)Nc1ccc(C(N)=O)cc1 (stereo not drawn),x,1,-2,-2,43*

# Screening results from PubChem.
